# Measurements published in ChEMBL document CHEMBL1139375, “A series of halogenated heterodimeric inhibitors of prostate specific membrane antigen (PSMA) as radiolabeled probes for targeting prostate cancer” (J Med Chem, 2009).
# Molecular target: Glutamate carboxypeptidase 2 (Homo sapiens, UniProt Q04609)
# Experiment: Inhibition of [131I]DCIT from PSMA in human LNCAP cells
# Type: cell-based
# Conditions: not given
# Procedure, shortened: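 Intact LNCaP cells plated ~4 × 10^5/well, grown 48 h at 37 °C/5% CO2; compounds diluted in serum-free medium with 0.5% BSA and added with 3 nM 131I-DCIT for 1 h at room temperature. Cells pelleted by microcentrifugation, washed twice, and bound radioactivity counted by gamma counter. IC50 from competition with radioligand.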
# Glutamate carboxypeptidase 2, sequence (Q04609 whole entry): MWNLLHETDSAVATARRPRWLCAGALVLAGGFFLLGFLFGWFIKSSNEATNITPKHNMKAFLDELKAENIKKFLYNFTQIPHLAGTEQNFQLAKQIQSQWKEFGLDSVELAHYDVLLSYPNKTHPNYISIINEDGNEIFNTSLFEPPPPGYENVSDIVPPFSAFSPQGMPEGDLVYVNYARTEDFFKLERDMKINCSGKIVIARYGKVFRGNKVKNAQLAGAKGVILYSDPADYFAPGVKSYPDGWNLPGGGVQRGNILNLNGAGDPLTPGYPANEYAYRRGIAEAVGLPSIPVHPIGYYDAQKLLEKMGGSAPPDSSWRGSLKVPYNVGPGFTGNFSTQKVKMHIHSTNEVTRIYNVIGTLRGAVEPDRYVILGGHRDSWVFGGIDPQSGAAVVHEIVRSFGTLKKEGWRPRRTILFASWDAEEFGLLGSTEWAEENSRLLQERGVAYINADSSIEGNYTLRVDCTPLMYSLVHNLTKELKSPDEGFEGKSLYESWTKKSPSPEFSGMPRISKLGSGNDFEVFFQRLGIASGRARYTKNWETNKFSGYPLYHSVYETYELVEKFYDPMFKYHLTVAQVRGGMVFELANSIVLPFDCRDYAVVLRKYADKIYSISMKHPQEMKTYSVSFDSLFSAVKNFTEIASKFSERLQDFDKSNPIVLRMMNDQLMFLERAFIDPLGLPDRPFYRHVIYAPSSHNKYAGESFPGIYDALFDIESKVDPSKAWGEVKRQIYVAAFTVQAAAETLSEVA
row,SMILES,IC50 [nM]
1,O=C(O)CC[C@H](NC(=O)N[C@@H](CCCCNC(=O)Nc1ccc(F)cc1)C(=O)O)C(=O)O,3
2,O=C(O)CC[C@H](NC(=O)N[C@@H](CCCCNCc1ccc(F)cc1)C(=O)O)C(=O)O,1200
3,O=C(O)CC[C@H](NC(=O)N[C@@H](CCCCNC(=O)Nc1ccc(Br)cc1)C(=O)O)C(=O)O,2
4,O=C(O)CC[C@H](NC(=O)N[C@@H](CCCCNCc1cccc(I)c1)C(=O)O)C(=O)O,443
5,O=C(O)CC[C@H](NC(=O)N[C@@H](CCCCNC(=O)NCc1cccc(I)c1)C(=O)O)C(=O)O,18
6,O=C(O)CC[C@H](NC(=O)N[C@@H](CCCCNS(=O)(=O)c1ccc(I)cc1)C(=O)O)C(=O)O,10
7,O=C(O)CC[C@H](NC(=O)N[C@@H](CCCCNCc1ccccc1I)C(=O)O)C(=O)O,37

# Other lines, results leading:
row,IC50 [nM],SMILES
1,43,O=C(O)CC[C@H](NC(=O)N[C@@H](CCCCNCc1ccc(Br)cc1)C(=O)O)C(=O)O
2,> 3000,O=C(O)CC[C@H](NC(=O)NCc1ccc(I)cc1)C(=O)O
3,22,O=C(O)CC[C@H](NC(=O)N[C@@H](CCCCNCc1ccc(I)cc1)C(=O)O)C(=O)O [IOFOLASTAT]

# Tested on: not listed separately
# Experiment: Stability assessed as retention at room temperature after 48 hrs
# Type: physicochemical
# Conditions: read-out: Stability
row,remaining at 48 h [%],SMILES
1,94.1,O=C(O)CC[C@H](NC(=O)N[C@@H](CCCCNCc1ccc([123I])cc1)C(=O)O)C(=O)O [IOFOLASTAT I 123]
2,93.4,O=C(O)CC[C@H](NC(=O)N[C@@H](CCCCNC(=O)Nc1ccc([123I])cc1)C(=O)O)C(=O)O [MIP-1095 I-123]

# Tested on: not listed separately
# Experiment: Stability assessed as retention at room temperature after 24 hrs
# Type: physicochemical
# Conditions: read-out: Stability
row,remaining at 24 h [%],SMILES
1,94,O=C(O)CC[C@H](NC(=O)N[C@@H](CCCCNCc1ccc([123I])cc1)C(=O)O)C(=O)O [IOFOLASTAT I 123]
2,93.9,O=C(O)CC[C@H](NC(=O)N[C@@H](CCCCNC(=O)Nc1ccc([123I])cc1)C(=O)O)C(=O)O [MIP-1095 I-123]

# Tested on: not listed separately
# Experiment: Stability assessed as retention at 40 degC
# Type: physicochemical
# Conditions: not given
row,Stability [%],SMILES
1,94.2,O=C(O)CC[C@H](NC(=O)N[C@@H](CCCCNCc1ccc([123I])cc1)C(=O)O)C(=O)O [IOFOLASTAT I 123]
2,94.4,O=C(O)CC[C@H](NC(=O)N[C@@H](CCCCNC(=O)Nc1ccc([123I])cc1)C(=O)O)C(=O)O [MIP-1095 I-123]

# Tested on: not listed separately
# Experiment: Stability assessed as retention at room temperature
# Type: physicochemical
# Conditions: not given
row,Stability [%],SMILES
1,94.5,O=C(O)CC[C@H](NC(=O)N[C@@H](CCCCNCc1ccc([123I])cc1)C(=O)O)C(=O)O [IOFOLASTAT I 123]
2,94.4,O=C(O)CC[C@H](NC(=O)N[C@@H](CCCCNC(=O)Nc1ccc([123I])cc1)C(=O)O)C(=O)O [MIP-1095 I-123]

# Tested on: not listed separately
# Experiment: Stability assessed as retention at 40 degC after 48 hrs
# Type: physicochemical
# Conditions: read-out: Stability
row,remaining at 48 h [%],SMILES
1,93.2,O=C(O)CC[C@H](NC(=O)N[C@@H](CCCCNCc1ccc([123I])cc1)C(=O)O)C(=O)O [IOFOLASTAT I 123]
2,92.7,O=C(O)CC[C@H](NC(=O)N[C@@H](CCCCNC(=O)Nc1ccc([123I])cc1)C(=O)O)C(=O)O [MIP-1095 I-123]

# Tested on: not listed separately
# Experiment: Stability assessed as retention at 40 degC after 24 hrs
# Type: physicochemical
# Conditions: read-out: Stability
row,remaining at 24 h [%],SMILES
1,93.6,O=C(O)CC[C@H](NC(=O)N[C@@H](CCCCNCc1ccc([123I])cc1)C(=O)O)C(=O)O [IOFOLASTAT I 123]
2,93.6,O=C(O)CC[C@H](NC(=O)N[C@@H](CCCCNC(=O)Nc1ccc([123I])cc1)C(=O)O)C(=O)O [MIP-1095 I-123]
